Only some compounds are listed: those with a hit (about 4.3% of all), similar ones and a draw of the others.
OX1R antag-1: antagonists of human orexin 1 receptor (OX1R) | O43613 | OX1R-expressing cells, FRET antagonist read-out | inhibition, % at 6.6 µM | actives 1.8% (n = 330,000) | AID 485270; in the data active = inhibition mostly above about 38%, no sharp cut-off; inactive = mostly below about 40%;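 note: 0% = agonist challenge alone and 100% = reference antagonist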
Target sequence (O43613 whole entry, looked up): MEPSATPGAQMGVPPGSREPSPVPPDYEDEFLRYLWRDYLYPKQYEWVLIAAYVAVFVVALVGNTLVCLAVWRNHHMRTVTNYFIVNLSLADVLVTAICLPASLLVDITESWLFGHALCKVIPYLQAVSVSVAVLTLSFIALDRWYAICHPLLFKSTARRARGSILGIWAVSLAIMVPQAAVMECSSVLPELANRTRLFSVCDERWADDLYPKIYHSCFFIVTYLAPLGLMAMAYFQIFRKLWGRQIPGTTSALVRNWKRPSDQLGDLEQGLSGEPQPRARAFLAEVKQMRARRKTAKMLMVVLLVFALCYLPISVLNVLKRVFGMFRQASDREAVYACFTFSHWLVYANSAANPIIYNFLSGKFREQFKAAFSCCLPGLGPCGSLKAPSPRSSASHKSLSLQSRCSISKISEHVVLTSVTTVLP
CHO parental Ca: counter-screen for OX1R antagonists: effect in parental CHO cells; parental CHO-K1, ATP-induced calcium, Fluo-8 fluorescence; inhibition, % at 5.6 µM; actives 0.63% (n = 330,000);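 active = inhibition above that plate's mean sample inhibition plus 3 SD, cut at about 26% in these data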;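 note: 0% = ATP-challenged DMSO wells and 100% = DMSO wells without ATP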
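Assay system: parental CHO cells; Read-out basis: percent inhibition of ATP-evoked calcium rise, normalized to controls; Benchmarks: ATP and no-ATP DMSO wells; Compound dosing: single nominal dose of 5.6 µM per compound; Signal: Fluo-8 calcium dye fluorescence; Also added: ATP as calcium-mobilizing challenge; Repeats: singlicate.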
OX1R antag-2: antagonists of human orexin 1 receptor. O43613. CHO/OX1R cells, Fluo-8 calcium fluorescence, orexin A. inhibition, % at 5 µM. actives 0.43% (n = 330,000);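 active = inhibition above its plate's threshold, mean inhibition of all tested compounds on the plate plus 3 SD, cut at about 37% in these data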;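 note: 0% = orexin A challenge wells and 100% = SB-334867-A antagonist wells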
TAAR1 antag: antagonists of human TAAR1; CHO RD-HGA16 TAAR1, Fluo-8 calcium fluorescence, antagonist; inhibition, % at 3 µM; actives 1.5% (n = 360,000); AID 624466;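 active = inhibition above a per-plate cutoff, the mean inhibition of test compounds on that plate plus 3 SD, cut at about 49% in these data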;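 note: 0% = DMSO plus EC80 beta-PEA response and 100% = DMSO alone without agonist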
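test system = CHO RD-HGA16 cells bearing hTAAR1 | replication = singlicate | controls = DMSO-only wells and EC80 β-PEA-stimulated wells | reagent = EC80 β-phenethylamine stimulus | read-out basis = percent inhibition of PEA-evoked calcium signal, max/basal emission ratio | schedule = seeding 17-24 h prior, 75-min 37 °C, 30-min RT dye loading | signal = kinetic Fluo-8 calcium fluorescence measurement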
TAAR1 ag: agonists of human TAAR1. activation, % at 3 µM. AID 624467. actives 0.99% (n = 360,000). CHO RD-HGA16 TAAR1, Fluo-8 calcium fluorescence; vehicle wells 0%, saturating PEA agonist 100%. Q96RJ0;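 active = activation above the mean activation of all test compounds in the run plus 3 SD, cut at about 38% in these data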
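System: CHO RD-HGA16 cells carrying human TAAR1 plus Gα16; Incubation: 17-24 h seeding, 75 min 37 °C dye, 30 min RT; Measured by: Fluo-8 fluorescence, 5 s baseline then 140 s kinetic read; Control set: DMSO and PEA EC100; Replication: single well for each compound.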
GalR3 antag: human GalR3 antagonism; AID 651719; inhibition, % at 3 µM; O60755; actives 0.44% (n = 360,000); HEK293 GalR3-CNG cAMP membrane potential fluorescence; galR3 body fused to GalR1 C-terminus;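 active = inhibition above the screen-wide average plus 3 SD, cut at about 13% in these data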;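 note: forskolin and galanin both at EC90 stimulate the cells; cAMP rise reported by CNG channel membrane potential dye signal; 0% = forskolin plus galanin with DMSO and 100% = forskolin alone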
Target sequence (O60755 1-299 limits assumed): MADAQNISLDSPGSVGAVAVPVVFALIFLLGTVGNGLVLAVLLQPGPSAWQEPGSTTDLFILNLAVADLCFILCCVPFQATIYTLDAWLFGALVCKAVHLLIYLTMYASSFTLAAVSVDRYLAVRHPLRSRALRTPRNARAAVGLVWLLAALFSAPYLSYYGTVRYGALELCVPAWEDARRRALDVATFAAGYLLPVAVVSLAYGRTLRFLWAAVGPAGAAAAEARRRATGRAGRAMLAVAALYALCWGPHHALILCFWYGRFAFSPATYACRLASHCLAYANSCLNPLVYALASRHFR
TAAR1 ag confirm: human TAAR1 agonism, confirmed | actives 82% (n = 2,400) | shares compounds with TAAR1 ag | AID 651783 | CHO RD-HGA16 TAAR1, Fluo-8 calcium fluorescence; scaled: DMSO 0%, maximal phenethylamine 100% | activation, % at 3 µM;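 active = activation above a cutoff set at the run's mean compound activation plus 3 SD, cut at about 39% in these data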
Ga16 nonsel ag: nonselective agonist in parental cells, TAAR1 agonist counter-screen | shares compounds with TAAR1 ag | activation, % at 3 µM | CHO-Ga16 parental, Fluo-8 calcium fluorescence; normalized to maximal ATP response, DMSO zero | AID 651787 | actives 50% (n = 2,400);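 active = activation above the run cutoff, the mean activation over all tested wells plus 3 SD, cut at about 12% in these data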;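 note: 0% = DMSO wells and 100% = maximal ATP response on the peak over basal ratio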
TAAR1 desensitize: TAAR1 response desensitization, agonist counter-screen; AID 651951; shares compounds with TAAR1 ag; actives 46% (n = 2,400); inhibition, % at 3 µM; CHO RD-HGA16 hTAAR1, Fluo-8 calcium, beta-PEA response inhibition;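 active = inhibition above the run cutoff, the mean inhibition of all test compounds plus 3 SD, cut at about 49% in these data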;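 note: beta-PEA stimulus applied at its EC80; loss of beta-PEA calcium signal after compound pretreatment read as receptor desensitization; 0% = DMSO with beta-PEA at EC80 and 100% = DMSO alone without agonist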
Ga16 antag count: nonselective Ga16 antagonism, counter-screen. shares compounds with TAAR1 ag. actives 39% (n = 2,400). CHO-Ga16 ATP-induced calcium, Fluo-8 fluorescence. inhibition, % at 3 µM;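 active = inhibition above the plate's mean compound inhibition plus 3 SD, computed per plate, cut at about 22% in these data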;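 note: 0% = EC80 ATP with DMSO and 100% = DMSO wells without ATP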
Starred values were filed as active, the others as inactive; x = not tested or not shown.

SMILES | OX1R antag-1 | CHO parental Ca | OX1R antag-2 | TAAR1 antag | TAAR1 ag | GalR3 antag | TAAR1 ag confirm | Ga16 nonsel ag | TAAR1 desensitize | Ga16 antag count
Nc1nc(CN2CCc3ccccc3C2)nc(Nc2ccccc2)n1 | 34 | -18 | -20 | 19 | 59* | -5 | 85* | 1 | 47 | 10
CCN1CCN(C(c2ccc(C(F)(F)F)cc2)c2ccc3cccnc3c2O)CC1 (configuration not stated) | 8 | -1 | -5 | -3 | 29 | -9 | x | x | x | x
Cc1ccc(S(=O)(=O)Nc2ccc(NC(=O)c3c(F)c(F)c(F)c(F)c3F)cc2)cc1 | -6 | 44* | 69* | 66* | 117* | -9 | 115* | 71* | 100* | 67*
Cn1c(=O)c2cc(NC(=S)NC3CC3)ccc2n1C/C=C/c1ccccc1 | x | x | x | -11 | 2 | -6 | x | x | x | x
CC1(c2ccc(OC(F)F)cc2)NC(=O)N(CC(=O)Nc2ccc(Cl)cc2F)C1=O (configuration not stated) | 11 | 22 | 18 | 55* | 96* | -9 | 91* | 47* | 53* | 43*
CCOC(=O)c1sc(NC(=O)C2CC(=O)N(c3ccc(OCC)cc3)C2)nc1C (configuration not stated) | 16 | -9 | -27 | 7 | -3 | -8 | x | x | x | x
COc1ccccc1C(=O)NC(=O)COc1ccc([N+](=O)[O-])cc1 | 4 | -1 | -9 | -4 | -1 | -2 | x | x | x | x
O=C(NNS(=O)(=O)c1ccccc1)Nc1ccc(F)cc1 | -2 | -6 | -11 | -14 | 0 | 0 | x | x | x | x
Nc1nc(N)c2cc(Sc3ccc4ccccc4c3)ccc2n1 | 1 | 1 | -1 | 15 | 63* | 0 | 82* | 44* | 57* | 46*
COc1cccc(-c2nc(CS(=O)(=O)CC(=O)NCCc3ccccc3)c(C)o2)c1 | 25 | -29 | -35 | 29 | 71* | -1 | 94* | 21* | 67* | 12
O=c1cc(S(=O)(=O)Cc2ccccc2)[nH]c(=O)[nH]1 | x | x | x | 6 | 1 | -5 | x | x | x | x
C#CCN(C[C@H]1[C@H](OC(=O)NCc2ccco2)[C@H](OC(=O)NCc2ccco2)C[C@@H](C(=O)OC)[C@H]1C(=O)OC)S(=O)(=O)c1ccc(C)cc1 | x | x | x | 24 | 6 | -6 | x | x | x | x
CCC1CN(C(=O)N2CCC(C(=O)NCCc3ccccc3)CC2)c2ccccc2O1 (configuration not stated) | 5 | -25 | -34 | 58* | 53* | -2 | 84* | 16* | 83* | 34*
COC(=O)c1cc2c(c3c4cc(C)ccc4n(S(=O)(=O)c4ccc(OC)cc4)c13)C(=O)N(C)C2 | x | x | x | -13 | -1 | -7 | x | x | x | x
COc1cc(-c2nc3c4ccccc4nc(=S)n3[nH]2)cc(OC)c1OC | 12 | -4 | 6 | 5 | 1 | -2 | x | x | x | x
Cc1cccc(NC(=O)CSc2nnc(-c3cc(C)n(-c4ccccc4)c3C)o2)c1C | 19 | -17 | -9 | 8 | -2 | -3 | x | x | x | x
c1ccc(CC2CCCNC2)cc1 (configuration not stated) | 15 | 3 | -10 | 18 | 44* | -4 | 61* | 0 | 33 | 7
CCC1(c2ccc(F)cc2)NC(=O)N(CC(=O)Nc2ccccc2Cl)C1=O (configuration not stated) | -7 | -6 | -10 | 17 | 80* | -9 | 72* | 36* | 33 | 19
O=C(COC(=O)/C=C/c1cccs1)Nc1ccc(Cl)cc1F | 9 | 5 | -2 | 74* | 59* | -6 | 30 | 3 | 21 | 9
CC(C)[C@H](NC(=O)C1CCCC1)C(=O)N1CCC[C@H]1C(=O)NCCc1ccccc1Cl | x | x | x | 75* | 87* | -3 | 85* | -1 | 87* | 3
COc1cc(-c2csc(NC3CCCCC3)n2)cc(OC)c1OC | 14 | -24 | -41 | -11 | -2 | -5 | x | x | x | x
Cc1ccc(-c2c(C(=O)N/N=C/c3ccc(OC(C)C)cc3)nnn2-c2nonc2N)cc1 | 47 | -30 | -14 | 70* | 130* | -11 | 125* | 94* | 57* | 46*
FC(F)(F)c1cc(CCN2CCNC[C@@H]2CC2CCCCC2)cc(C(F)(F)F)c1 | -6 | 51* | 12 | 43 | 61* | -3 | 52* | 60* | 27 | 68*
Cc1cc(C)c(O)c(C(=O)CC2CC(=O)NC(=O)C2)c1 | x | x | x | 10 | 0 | -1 | x | x | x | x
O=C(CCCCCn1c(=S)[nH]c2ccc(N3CCOCC3)cc2c1=O)NCCc1ccccc1 | 8 | -9 | -1 | 22 | 55* | 12 | 70* | 3 | 42 | 10
SMILES | OX1R antag-1 | CHO parental Ca | OX1R antag-2 | TAAR1 antag | TAAR1 ag | GalR3 antag | TAAR1 ag confirm | Ga16 nonsel ag | TAAR1 desensitize | Ga16 antag count
Cc1ccc(SCC(=O)c2cc(C)c(O)c(C)c2)cc1 | 11 | -8 | -23 | 16 | 0 | -11 | x | x | x | x
O=C(Nc1ccc(S(=O)(=O)N2CCCCC2)cc1)C1CCCO1 (configuration not stated) | 5 | 2 | -1 | -13 | 0 | -7 | x | x | x | x
CCOC(=O)C1C(=O)C=C(/C=C/c2ccc(N(C)C)cc2)CC1c1ccccc1 (configuration not stated) | 28 | 41* | 40 | 70* | 79* | -4 | 69* | 85* | 85* | 84*
COc1ccc(S(=O)(=O)NNC(=S)NCCc2ccccc2)c(OC)c1 | -3 | -10 | -13 | -30 | 49* | -2 | 17 | 1 | 3 | 6
COc1ccc(N2CCN(c3c(S(=O)(=O)c4ccccc4)cnc4ccc(OC)cc34)CC2)cc1 | 39 | -29 | -18 | 31 | -1 | 1 | x | x | x | x
COc1cc(C)nc(NCc2ccccc2)n1 | 26 | -8 | -14 | -2 | 4 | -4 | x | x | x | x
FC(F)(F)c1cccc(NC(=S)Nc2cccc(NC(=S)Nc3cccc(C(F)(F)F)c3)n2)c1 | 3 | -11 | -12 | 17 | 14 | -6 | x | x | x | x
